Experimental data as given in ChEMBL document CHEMBL4513216, “Probing the Open Global Health Chemical Diversity Library for Multistage-Active Starting Points for Next-Generation Antimalarials” (ACS Infect Dis, 2020).

Experiment: Toxicity liver stage against HepG2, at 10uM
Type: cell-based
Set-up: test concentration 10 uM, cell line HepG2-A16-CD81EGFP
Conditions: human, HepG2-A16-CD81EGFP cells; read-out: INHIBITION
Method in brief: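 Uninfected HepG2-A16-CD81EGFP cells, 3 × 10^3 per well, 1536-well, plated on prespotted compound at 10 μM final, parasite-free screening media added to match infected plates; puromycin 10 μM positive, DMSO 0.5% negative; run in parallel with 48 h PbLuc assay at 37 °C, 5% CO2; viability by CellTiter-Glo luminescence, normalized to controls.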

Structure (SMILES)	cytotoxicity at 10 µM [%]
CC(=O)NCCC(=O)NCc1cccnc1-n1cnc2ccccc21	-14.2
CC(C)NC(=O)C[C@@H]1CCNC[C@@H]1Cc1cc(-c2ccccc2)on1	-0.626
CC(C)(C)CN1CC(COc2ccccc2)Oc2ccncc2S1(=O)=O (stereo unspecified)	-65.3
O=C1CSC(c2ccc(O)cc2)c2c(n(C3CCOCC3)[nH]c2=O)N1 (stereo unspecified)	2.84
O=S(=O)(NCC(c1ccsc1)N1CCCCCC1)c1cccs1 (stereo unspecified)	2
CCOCC(=O)NCC1CCN(Cc2ccsc2)CC1	11.1
CN(C)C(=O)c1cnn2c1OCCC2	-6.59
CSc1ccccc1NC(=O)C1CSc2ncc(C)c(=O)n2C1 (stereo unspecified)	-1.31
CC(=O)N1CCC2(CC1)C(=O)N(c1ccc(C)nc1)CCN2CC(C)C	22.2
O=C(C1CC=CC1)N1CCC2(CCN(Cc3cccc(F)c3)CC2)C1	-4.48
O=C(C1CC1)N1CCC2(COCc3cnc(N4CCOCC4)nc32)C1 (stereo unspecified)	5.31
Cc1ccc(C(=O)Oc2cc(=O)n3cccc(C)c3n2)cc1	5.62
Cc1nc(O)cc([C@@H]2CN(C(=O)C3CC3)C[C@H]2c2ccccc2F)n1	4.95
Cc1nc2c(c(NCCCN3CCOCC3)n1)CCN(C)C2	8.12
Cc1cc(-c2cnc(NC3CCCCC3)nc2-c2ccco2)on1	-16.4
O=C(c1ccco1)N1CCCC(c2cc(C(F)(F)F)n3ncnc3n2)C1 (stereo unspecified)	-3.55
Cc1cc(C)c2cc(CNCc3ccco3)c3nn(C)c(=O)n3c2c1	-13.6
Cc1cncc(C2CCCN(Cc3ccncc3)C2)n1 (stereo unspecified)	-9.8
CC(C)NC(=O)N1CCC(c2nnc3n2CCNC3)CC1	10.4
CCc1nnsc1C(=O)NCc1nnc2n1CCC2	0.371
COc1ccc(C(=O)N2CCOc3ccncc32)cc1	12.8
CCN(CC)c1ncc(Cl)c(C(=O)NC2CCC(O)CC2)n1 (stereo unspecified)	-43.5
O=C(NCC1(O)CCC1)c1c(O)cc(F)cc1F	6.22

Structure (SMILES)	cytotoxicity at 10 µM [%]
N#Cc1ccccc1CN1CCc2sccc2C1	-0.572
CC(C)C(CNC(=O)CCn1cncn1)N1CCc2ccccc2C1 (stereo unspecified)	-162
CC(=O)N1CC(C)CN(C(=O)c2cnccn2)c2ccccc21 (stereo unspecified)	3.82
CCCN(Cc1ccccc1O)C(=O)Nc1cnn(CCOC)c1	23.8
CC(Oc1cccc(Cl)c1)C(=O)Nc1cnn(CCN(C)C)c1 (stereo unspecified)	-12.5
Cc1cc(C2NC(=O)CN2Cc2ccc(Br)cc2)cc(C)c1O (stereo unspecified)	4.12
Cn1c(=O)[nH]c2cc(C(=O)OCCCn3ccccc3=O)ccc21	1.34
Cc1ccc(-c2cc(CNCCn3cc(C)cn3)on2)cc1	-7.22
CCCn1cc(NC(=O)c2ccc(S(=O)(=O)CC)cc2)ccc1=O	2.99
Cc1cnc(CN(C)Cc2cc3c(cc2OC(F)F)OCO3)o1	-8.78
Cc1cnc(CN(C)C2CCN(Cc3ccc(Cl)s3)C2)o1 (stereo unspecified)	5.33
CCn1ccnc1CNCC(c1ccc(C)s1)N1CCOCC1 (stereo unspecified)	6.41
COc1cccc(CN(C)C(=O)CN2CCN(c3nccs3)CC2)c1	-3.98
O=c1oc(-c2cccs2)nn1CC(O)c1ccc2c(c1)CCC2 (stereo unspecified)	5.33
COCCN1CCCC1c1cccc2c1OCCO2 (stereo unspecified)	-9.54
CNC(=O)CCNC(=O)Nc1cccc(Cl)c1SC(F)F	1.29
c1cnnc(N2CCCC(NCc3nc(-c4cccs4)no3)C2)c1 (stereo unspecified)	15.8
COCCN(Cc1cccnc1)S(=O)(=O)c1cc(C)ccc1F	10.3
CC1CCCCN1C(=O)c1n[nH]c(=O)c2ccccc12 (stereo unspecified)	-0.402
CCN(CC)C(=O)CN(C)C(=O)c1ccc(-c2ccsc2)nc1C	18.1
CC(CNS(C)(=O)=O)c1ccc(F)c(F)c1 (stereo unspecified)	-4.71
CN(C)c1ccc(CCCNC(=O)NCC(O)c2cccs2)cc1 (stereo unspecified)	-2.59
CN(Cc1ccco1)C(=O)Nc1ccc(=O)n(C)c1	-43.1

Structure (SMILES)	cytotoxicity at 10 µM [%]
CC(NC(=O)N(C)Cc1ccncc1)c1cn(-c2ccccc2)nn1 (stereo unspecified)	-47.7
CC(C)Cc1nc(CN(C)CCOc2ccc(F)cc2)no1	-4.68
Cn1cnnc1C1CCCN(C(=O)c2cc(-c3ccccc3)on2)C1 (stereo unspecified)	7.36
CC(NC(=O)Cc1cccs1)(C(N)=O)c1cccc(Cl)c1 (stereo unspecified)	11.3
Cc1cc(CS(=O)(=O)C(C)C(=O)N(C)c2ccccc2)on1 (stereo unspecified)	2.74
COC(=O)CCN(C)Cc1cc(Br)cs1	0.311
CC(C)(C)c1ncc(CNc2ccccc2Cn2cncn2)s1	48.7
CC(C)n1c2ccccc2c2c1cc(C(=O)NC1CC1)n2C(=O)N(C)C	-109
Cn1cc(C[C@H]2[C@H](O)CCN2C(=O)c2ccsc2)cn1	-72.6
COc1cccc([C@H]2CN(C(=O)c3scc4c3CCCC4)C[C@@H]2N)c1	-3.45
CC(CCCC(C)(C)O)Nc1ccc(-c2nccn2C)nn1 (stereo unspecified)	3.96
c1cnn(Cc2ccc(CN3CCC4(CCNCC4)C3)cc2)c1	-15.6
Cc1ccc(N2CCN(c3ccccc3C)CC2C)nn1 (stereo unspecified)	13.2
O[C@@H]1CN(c2cnc3ccccc3n2)CC[C@H]1c1ccc2c(c1)OCO2	22.4
NCc1cc(NCC(c2ccccn2)N2CCOCC2)ncn1 (stereo unspecified)	-47.5
CCc1ccc(CN(Cc2ccco2)C(C)C(C)C)nc1 (stereo unspecified)	-13.5
Cc1ccc(-n2cccn2)cc1S(=O)(=O)N1C[C@H](C2CC2)[C@@H](N)C1	0.479
Cc1nc(CC2CCN(Cc3ccc(CCC(C)(C)O)cc3)CC2)no1	-0.94
CN1CC2(CCCN(c3cc(N4CCCCC4)ncn3)C2)OC1=O (stereo unspecified)	-39.7
CCCn1cc(C(=O)NCC(=O)NC2CC2)c(C)n1	-3.91
CCC(CC)CN1CCC(n2cc(C3CCCC3)nn2)CC1	3.92
CCC(CNc1ncnc2oc(C)nc12)Cc1ccccc1 (stereo unspecified)	1.23
COCCNc1cc(-c2ccccc2C(N)=O)c2cc[nH]c2n1	-2.32

Structure (SMILES)	cytotoxicity at 10 µM [%]
CCNCCOc1ccc(-c2cc(N)nc3[nH]ccc23)cc1	24.3
N[C@@H]1CC[C@H](C(=O)NCCn2cc(Cl)cn2)C1	-36.4
OC1(CN2CCCCC2)CCN(c2ccc(C(F)(F)F)cn2)C1 (stereo unspecified)	-11
Cc1cc(C)n(CC(C)NCc2cnc3c(C)cccn23)n1 (stereo unspecified)	1.44
COC(=O)[C@H]1C[C@@H](O)CCN1S(=O)(=O)c1cc(C)c(Cl)cc1C	-0.566
Cc1nn(C)cc1-c1ccnc(NCCN)n1	-0.571
Cc1nc(C)c(C)c(NCCSc2ccccn2)n1	-4.23
CN(C)C(=O)c1cc(-c2cnc(N)nc2)nc2cc(F)ccc12	2.54
COc1coc(CN2CCCC(CCc3ccccc3F)C2)cc1=O (stereo unspecified)	-1.62
CCCS(=O)(=O)N1CCN(c2ccnc(N3CCCCC3)n2)CC1	0.805
CNC(=O)Cn1c(-c2ccco2)nn(-c2ccccc2OC)c1=O	2.51
CC(=O)NCC1CCN(c2cc(C(C)C)nc3ccnn23)CC1	6.64
CCn1ccnc1C1CCN(Cc2cccc(Cl)c2)CC1	-9.45
O=C(Cc1ccc(O)c(Cl)c1)N1CCCCC1CCn1cccn1 (stereo unspecified)	-13.6
Cc1cc(C)n(NC(=O)c2ccc(Cl)cc2Cl)c(=O)c1	-7.05
CN1CCCC[C@@H]2[C@H]1[C@@H](c1ccccc1)CCN2C(=O)c1ccccc1	-4.3
CC(C)c1ccc(CN2CCN(C(=O)c3cc(C4CC4)[nH]n3)CC2)cc1	39.7
O=C(NCCCNc1ccc(C(F)(F)F)cn1)c1ccc2c(c1)OCO2	-8.51
O=C(CS(=O)(=O)Cc1cc(Cl)c2c(c1)OCCCO2)NCC1CC1	1.07
CCCC(C#N)NC(=O)c1cc(Br)c2c(c1)OCCO2 (stereo unspecified)	-9.2
CCc1nc2n(n1)CC(NCc1nnc(C(C)C)o1)CC2 (stereo unspecified)	-15.7
CC(=O)NCCNC(=O)CN1CCCC1c1c(C)nn(C)c1C (stereo unspecified)	-25.1
Cc1cccc(-n2ncc(C(=O)N3CCn4c(C)nnc4C3)c2C)c1	2.14

Structure (SMILES)	cytotoxicity at 10 µM [%]
COc1ccccc1N1CCC(CNCc2cccc(OC)c2OC)C1 (stereo unspecified)	0.445
CC(C)(C)c1nnc(CN2CCOC(Cn3cccn3)C2)o1 (stereo unspecified)	-10.2
COc1cc(CNCc2ccc(NC(=O)NC(C)C)cc2)cc(OC)c1	0.347
CC(C)c1nc(CC(=O)Nc2nc(CN3CCCCCC3)cs2)cs1	6.02
CCN1CCC2(CC1)OCCN2C(=O)c1cc(Cl)c(OC)c(Cl)c1	9.31
CCOc1ccc(CNCC(O)c2ccccc2)cc1Cl (stereo unspecified)	-3.4
O=C(COC[C@]12COC[C@H]1CN(C1CCC1)C2)N1CCCC1	-102
CC(C)c1ccc(CN2CCC3(CCCN(c4nncs4)C3)C2)cc1 (stereo unspecified)	-1.15
CCOC(=O)[C@]12CCCN(Cc3cccs3)C[C@H]1CN(CC(C)C)C2	10.8
Cn1cc(CN2CC[C@@H]3[C@@H]2CCN3Cc2ccc3c(c2)OCO3)cn1	-3.63
COc1ccccc1C(=O)N1Cc2cc(C)ccc2OCC1CN(C)C (stereo unspecified)	5.2
c1cnc(N2CCCC(NCc3ccc(-n4ccnc4)cc3)C2)nc1 (stereo unspecified)	-7.55
c1cnc(NCc2cncc3c2CCN(Cc2ccsc2)C3)nc1	-74.4
COc1ccccc1CN1C[C@@H]2COC[C@]2(COCc2ccncc2)C1	-70.9
Fc1cnc(N2C[C@H]3CN(Cc4cccc(F)c4)C[C@H]3C2)nc1	10.4
CN(C)C(=O)CN1C[C@H]2CCN(Cc3ccccc3)CC[C@H]2S1(=O)=O	9.82
Cc1nc(CN2CCc3ncnc(-c4ccsc4)c3CC2)cs1	-79.8
CC(Cc1ccccc1F)NC(=O)CCC1=NC(=C2N=CN=N2)NO1 (stereo unspecified)	7.69
CCNc1ncc(CN2C[C@@H]3CC[C@H]2CN(C(=O)C2CCC2)C3)cn1	6.29
